From ChEMBL document CHEMBL3785007 (Drug Metabol Drug Interact, 2011)

Experiments:
[1] = Cmax in healthy Chinese subject (8 subjects) with heterozygous mutant of NAT2 genotype at 300 mg, po administered after overnight fast by HPLC method; assay type: ADME, organism-based; design: dose 300 mg, route oral; conditions: human, in vivo
[2] = system: Homo sapiens; experiment: AUC in healthy Chinese subject (8 subjects) with heterozygous mutant of NAT2 genotype at 300 mg, po administered after overnight fast by HPLC method; assay type: ADME, organism-based; conditions: in vivo
In short: (§1)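 Plasma separated within 1 h and stored at −70°C. Deproteinised with 10% perchloric acid, then reversed-phase C18 HPLC with UV detection at 266 nm. AUC by trapezoidal method extrapolated to infinity; mean±SD.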

[3] = Clearance in healthy Chinese subject (8 subjects) with heterozygous mutant of NAT2 genotype at 300 mg, po administered after overnight fast by HPLC method; assay type: ADME, organism-based; conditions: human, in vivo
[4] = system: Homo sapiens; experiment: Cmax in healthy Chinese subject (8 subjects) with heterozygous mutant of NAT2 genotype assessed as N-acetylisoniazid at 300 mg, po administered after overnight fast by HPLC method; assay type: ADME, organism-based; design: dose 300 mg, route oral; conditions: in vivo
[5] = system: Homo sapiens; experiment: AUC in healthy Chinese subject (8 subjects) with heterozygous mutant of NAT2 genotype assessed as N-acetylisoniazid at 300 mg, po administered after overnight fast by HPLC method; assay type: ADME, organism-based; conditions: in vivo; in short: as §1
[6] = system: Homo sapiens; experiment: Clearance in healthy Chinese subject (8 subjects) with heterozygous mutant of NAT2 genotype assessed as N-acetylisoniazid at 300 mg, po administered after overnight fast by HPLC method; assay type: ADME, organism-based; conditions: in vivo
[7] = Cmax in healthy Chinese subject (8 subjects) with homozygous wild type NAT2 genotype at 300 mg, po administered after overnight fast by HPLC method; assay type: ADME, organism-based; design: dose 300 mg, route oral; conditions: human, in vivo
[8] = system: Homo sapiens; experiment: AUC in healthy Chinese subject (8 subjects) with homozygous wild type NAT2 genotype at 300 mg, po administered after overnight fast by HPLC method; assay type: ADME, organism-based; conditions: in vivo; in short: as §1
[9] = Clearance in healthy Chinese subject (8 subjects) with homozygous wild type NAT2 genotype at 300 mg, po administered after overnight fast by HPLC method; assay type: ADME, organism-based; conditions: human, in vivo
[10] = system: Homo sapiens; experiment: Cmax in healthy Chinese subject (8 subjects) with homozygous wild type NAT2 genotype assessed as N-acetylisoniazid at 300 mg, po administered after overnight fast by HPLC method; assay type: ADME, organism-based; design: dose 300 mg, route oral; conditions: in vivo
[11] = system: Homo sapiens; experiment: AUC in healthy Chinese subject (8 subjects) with homozygous wild type NAT2 genotype assessed as N-acetylisoniazid at 300 mg, po administered after overnight fast by HPLC method; assay type: ADME, organism-based; conditions: in vivo; in short: as §1
[12] = system: Homo sapiens; experiment: Clearance in healthy Chinese subject (8 subjects) with homozygous wild type NAT2 genotype assessed as N-acetylisoniazid at 300 mg, po administered after overnight fast by HPLC method; assay type: ADME, organism-based; conditions: in vivo
[13] = Cmax in healthy Chinese subject (8 subjects) with homozygous mutant of NAT2 genotype at 300 mg, po administered after overnight fast by HPLC method; assay type: ADME, organism-based; design: dose 300 mg, route oral; conditions: human, in vivo
[14] = system: Homo sapiens; experiment: AUC in healthy Chinese subject (8 subjects) with homozygous mutant of NAT2 genotype at 300 mg, po administered after overnight fast by HPLC method; assay type: ADME, organism-based; conditions: in vivo; in short: as §1
[15] = Clearance in healthy Chinese subject (8 subjects) with homozygous mutant of NAT2 genotype at 300 mg, po administered after overnight fast by HPLC method; assay type: ADME, organism-based; conditions: human, in vivo
[16] = system: Homo sapiens; experiment: Cmax in healthy Chinese subject (8 subjects) with homozygous mutant of NAT2 genotype assessed as N-acetylisoniazid at 300 mg, po administered after overnight fast by HPLC method; assay type: ADME, organism-based; design: dose 300 mg, route oral; conditions: in vivo
[17] = system: Homo sapiens; experiment: AUC in healthy Chinese subject (8 subjects) with homozygous mutant of NAT2 genotype assessed as N-acetylisoniazid at 300 mg, po administered after overnight fast by HPLC method; assay type: ADME, organism-based; conditions: in vivo; in short: as §1
[18] = system: Homo sapiens; experiment: Clearance in healthy Chinese subject (8 subjects) with homozygous mutant of NAT2 genotype assessed as N-acetylisoniazid at 300 mg, po administered after overnight fast by HPLC method; assay type: ADME, organism-based; conditions: in vivo
[19] = system: Mycobacterium tuberculosis; experiment: Antitubercular activity against Mycobacterium tuberculosis in tuberculosis patient assessed as compound AUC (0 to infinity) required to cause 90% maximum early bactericidal activity at 0.2 to 12 mg/kg; assay type: functional, organism-based
[20] = system: Mycobacterium tuberculosis; experiment: Antitubercular activity against Mycobacterium tuberculosis in tuberculosis patient assessed as compound level in serum required to cause 90% maximum early bactericidal activity at 0.2 to 12 mg/kg after 2 hrs; assay type: functional

For NNC(=O)c1ccncc1 [ISONIAZID], the Cmax [1] was 5720 ng/mL, the AUC [2] was 16.3 mg·h/L and the CL/F [3] was 320 mL/min. For the same compound, the Cmax [4] was 3.99 mg/L, the AUC [5] was 38 mg·h/L and the CL [6] was 8.03 L/h. It also gave a Cmax [7] of 4930 ng/mL, an AUC [8] of 10.3 mg·h/L and a CL/F [9] of 501 mL/min. It also gave a Cmax [10] of 5.59 mg/L, an AUC [11] of 42.2 mg·h/L and a CL [12] of 7.4 L/h. It also gave a Cmax [13] of 8280 ng/mL, an AUC [14] of 42.2 mg·h/L and a CL/F [15] of 130 mL/min. For the same compound, the Cmax [16] was 1.38 mg/L, the AUC [17] was 19.8 mg·h/L and the CL [18] was 16.07 L/h. For the same compound, the AUC [19] was 10500 ng·h/mL and the Activity [20] was 2.19 µg/mL.
